In brackets after ≈: the same amount, converted by molar mass.
Columns and labels:
Format in all cases: functional
[1] = tested on: Pasteurella multocida; experiment: Minimum inhibitory concentration required to inhibit growth of Pasteurella multocida in vitro by microdilution method.
In short: (§1)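 Broth microdilution per NCCLS; E. coli 51A0150 (poultry lung) and P. multocida 59A0067 (turkey). Overnight BHI plate colonies suspended in saline to OD625 0.09 (0.5 McFarland), diluted 1:100 in BHI broth; final ~5×10^5 cfu/mL against 2-fold serial dilutions in BHI broth.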

[2] = tested on: Escherichia coli; experiment: In vitro minimum inhibitory concentration required to inhibit growth of Escherichia coli.; in short: as §1
[3] = tested on: Pasteurella multocida; experiment: Effective dose required to inhibit Pasteurella multocida infection model in mouse by subcutaneous administration
In short: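 Mice infected intranasally with P. multocida (respiratory disease model); drug given subcutaneously 0.5 h post-infection at 5–80 mg/kg. ED50 derived from number of surviving mice 4 days after infection.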

[4] = Pasteurella multocida, read-out: MIC
[5] = Pasteurella multocida, sc, read-out: ED50

| MIC [1, 4] [µg/mL] | MIC ([2]; Escherichia coli) [µg/mL] | MIC [1] [µg/mL] | MIC [2] [µg/mL] | Structure (SMILES) | ED50 [3, 5] [mg/kg] | ED50 [3] [mg/kg] |
| --- | --- | --- | --- | --- | --- | --- |
| < 0.1 | 0.39 (≈ 0.469 µM) |  |  | CC[C@H]1OC(=O)[C@H](C)[C@@H](O[C@H]2C[C@@](C)(OC)[C@@](O)(CN3CCCCC3)[C@H](C)O2)[C@H](C)[C@@H](O[C@@H]2O[C@H](C)C[C@H](N(C)C)[C@H]2O)[C@](C)(O)C[C@@H](C)CN[C@H](C)[C@@H](O)[C@]1(C)O | 40 |  |
| 0.05 (≈ 0.0613 µM) | 0.78 (≈ 0.956 µM) |  |  | CC[C@H]1OC(=O)[C@H](C)[C@@H](O[C@H]2C[C@@](C)(OC)[C@@](O)(Cn3ccnn3)[C@H](C)O2)[C@H](C)[C@@H](O[C@@H]2O[C@H](C)C[C@H](N(C)C)[C@H]2O)[C@](C)(O)C[C@@H](C)CN[C@H](C)[C@@H](O)[C@]1(C)O | 23 |  |
| 0.2 (≈ 0.24 µM) | 3.13 (≈ 3.75 µM) |  |  | CC[C@H]1OC(=O)[C@H](C)[C@@H](O[C@H]2C[C@@](C)(OC)[C@@](O)(CN3CCOCC3)[C@H](C)O2)[C@H](C)[C@@H](O[C@@H]2O[C@H](C)C[C@H](N(C)C)[C@H]2O)[C@](C)(O)C[C@@H](C)CN[C@H](C)[C@@H](O)[C@]1(C)O | 49 |  |
| < 0.1 | 1.56 (≈ 1.84 µM) |  |  | CC[C@H]1OC(=O)[C@H](C)[C@@H](O[C@H]2C[C@@](C)(OC)[C@@](O)(CNCC(F)(F)F)[C@H](C)O2)[C@H](C)[C@@H](O[C@@H]2O[C@H](C)C[C@H](N(C)C)[C@H]2O)[C@](C)(O)C[C@@H](C)CN[C@H](C)[C@@H](O)[C@]1(C)O | 46 |  |
| < 0.1 | 0.39 (≈ 0.476 µM) |  |  | CCCCNC[C@@]1(O)[C@H](C)O[C@@H](O[C@H]2[C@H](C)[C@@H](O[C@@H]3O[C@H](C)C[C@H](N(C)C)[C@H]3O)[C@](C)(O)C[C@@H](C)CN[C@H](C)[C@@H](O)[C@](C)(O)[C@@H](CC)OC(=O)[C@@H]2C)C[C@@]1(C)OC | 23 |  |
|  |  | < 0.1 | 0.78 (≈ 0.968 µM) | CC[C@H]1OC(=O)[C@H](C)[C@@H](O[C@H]2C[C@@](C)(OC)[C@@](O)(CN(C)CC)[C@H](C)O2)[C@H](C)[C@@H](O[C@@H]2O[C@H](C)C[C@H](N(C)C)[C@H]2O)[C@](C)(O)C[C@@H](C)CN[C@H](C)[C@@H](O)[C@]1(C)O (stereo in doubt; 8i) |  | 7.2 |
|  | 0.39 (≈ 0.484 µM) | 0.1 (≈ 0.124 µM) |  | CC[C@H]1OC(=O)[C@H](C)[C@@H](O[C@H]2C[C@@](C)(OC)[C@@](O)(CN(C)CC)[C@H](C)O2)[C@H](C)[C@@H](O[C@@H]2O[C@H](C)C[C@H](N(C)C)[C@H]2O)[C@](C)(O)C[C@@H](C)CN[C@H](C)[C@@H](O)[C@]1(C)O (stereo in doubt; 10g) | < 5 |  |

From ChEMBL document CHEMBL1135354, “Synthesis and activity of a novel class of tribasic macrocyclic antibiotics: the triamilides” (2002)
